How the values were obtained:
Cathepsin B [1] = biological target: Cathepsin B (Bos taurus, UniProt P07688); assay: Inhibition of bovine cathepsin B
In short: (§1)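 Bovine or human cathepsin B, assayed in 20 mM sodium acetate, pH 5.2, with 0.5 mM dithiothreitol and 2% DMSO. The two enzyme sources were used interchangeably. Ki was taken from Dixon plots, with triplicate assays plotted as 1/v versus inhibitor concentration.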

[2] = biological target: T1, Calpain-1 catalytic subunit (Homo sapiens, UniProt P07384); assay: Inhibition of the cysteine protease human Calpain 1
T1 sequence (P07384 whole entry): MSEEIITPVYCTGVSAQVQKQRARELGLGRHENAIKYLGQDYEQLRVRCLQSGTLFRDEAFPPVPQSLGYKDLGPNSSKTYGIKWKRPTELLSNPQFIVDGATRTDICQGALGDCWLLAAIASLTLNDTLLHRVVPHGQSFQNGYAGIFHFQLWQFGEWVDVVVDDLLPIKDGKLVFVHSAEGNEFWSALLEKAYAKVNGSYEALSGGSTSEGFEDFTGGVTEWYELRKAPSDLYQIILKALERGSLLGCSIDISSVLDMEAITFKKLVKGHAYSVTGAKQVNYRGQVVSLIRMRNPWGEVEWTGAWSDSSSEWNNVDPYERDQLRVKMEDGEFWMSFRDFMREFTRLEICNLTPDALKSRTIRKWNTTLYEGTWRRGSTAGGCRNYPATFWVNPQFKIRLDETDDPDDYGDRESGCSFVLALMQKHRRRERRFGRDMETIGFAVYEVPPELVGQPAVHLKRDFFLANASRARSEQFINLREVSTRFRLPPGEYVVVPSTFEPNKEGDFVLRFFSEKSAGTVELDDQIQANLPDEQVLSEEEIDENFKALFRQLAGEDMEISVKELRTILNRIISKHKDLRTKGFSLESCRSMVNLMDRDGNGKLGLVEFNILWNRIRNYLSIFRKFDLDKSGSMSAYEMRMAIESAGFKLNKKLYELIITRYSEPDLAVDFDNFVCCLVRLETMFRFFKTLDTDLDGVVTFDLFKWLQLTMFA
In short: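 Calpain assay in 25 mM Tris, pH 8.0, with 10 mM CaCl₂ and 5% DMSO. […] hydrolysis was read as initial velocity (t = 30-60 s) after a 30 s delay, at room temperature. Five or more inhibitor concentrations (not above 2 × K_obs) were used at two fixed substrate levels. Ki came from Dixon plots (1/v vs I) averaged over triplicates.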

Cathepsin B [3] = biological target: Cathepsin B (Homo sapiens, UniProt P07858); assay: Inhibition of human cathepsin B; in short: as §1

Row | Structure (SMILES) | Ki (Cathepsin B [1]) | Ki [2] | Ki (Cathepsin B [3])
1 | CCC(NC(=O)C(CC(C)C)NC(=O)OCc1ccccc1)C(=O)C(=O)NCC(OC)OC (stereo not given) | 0.19 µM | – | –
2 | CC(C)CC(NC(=O)OCc1ccccc1)C(=O)NC(Cc1ccccc1)C(=O)C(=O)NCCCN1CCCc2ccccc21 (stereo not given) | 0.14 µM | 0.38 µM | –
3 | CC(C)CC(NC(=O)C(c1ccccc1)c1ccccc1)C(=O)NC(Cc1ccccc1)C(=O)C(=O)NCCCN1CCOCC1 (stereo not given) | – | 0.76 µM | 3.8 µM
4 | CCCC(NC(=O)C(CC(C)C)NC(=O)OCc1ccccc1)C(=O)C(=O)NCC(O)c1ccccc1 (stereo not given) | 3.4 µM | 7.8 µM | –
5 | CCNC(=O)C(=O)C(CC)NC(=O)C(CC(C)C)NC(=O)c1cccnc1 (stereo not given) | 0.88 µM | 1.3 µM | –
6 | CC(C)CC(NC(=O)OCc1ccccc1)C(=O)NC(Cc1ccccc1)C(=O)C(=O)NCC(O)c1ccc(OCc2ccccc2)c(OCc2ccccc2)c1 (stereo not given) | 20 µM | 0.48 µM | –
7 | CC(C)CC(NC(=O)OCc1ccccc1)C(=O)NC(Cc1ccccc1)C(=O)C(=O)NCc1ccccn1 (stereo not given) | – | 0.65 µM | 0.8 µM
8 | CCC(NC(=O)C(CC(C)C)NC(=O)OCc1ccccc1)C(=O)C(=O)NCc1nc2c(c(=O)n(C)c(=O)n2C)n1C (stereo not given) | 1.7 µM | 32 µM | –
9 | CC(C)CC(NC(=O)OCc1ccccc1)C(=O)NC(Cc1ccccc1)C(=O)C(=O)NCC(O)c1ccc(N(C)C)cc1 (stereo not given) | 0.31 µM | 0.62 µM | –
10 | CC(C)CC(NC(=O)OCc1ccccc1)C(=O)NC(Cc1ccccc1)C(=O)C(=O)NCCCN1CCc2ccccc2C1 (stereo not given) | – | 0.22 µM | 4.5 µM
11 | CC(C)CC(NC(=O)OCc1ccccc1)C(=O)NC(Cc1ccccc1)C(=O)C(=O)NCC(O)c1cccc(Oc2ccc(Cl)c(Cl)c2)c1 (stereo not given) | 0.64 µM | 0.59 µM | –
12 | CC(C)CC(NC(=O)OCc1ccccc1)C(=O)NC(Cc1ccccc1)C(=O)C(=O)NCC(O)c1cccc(C(F)(F)F)c1 (stereo not given) | 0.14 µM | 0.46 µM | –
13 | CC(C)CC(NC(=O)OCc1ccccc1)C(=O)NC(Cc1ccccc1)C(=O)C(=O)NCC(O)c1ccc(OCc2ccccc2)cc1 (stereo not given) | 0.38 µM | – | –
14 | CCNC(=O)C(=O)C(CC)NC(=O)C(CC(C)C)NC(=O)N1CCOCC1 (stereo not given) | 4.3 µM | 7.9 µM | –
15 | CCC(NC(=O)C(CC(C)C)NC(=O)OCc1ccccc1)C(=O)C(=O)NCC(O)c1ccc(OCc2ccccc2)c(OCc2ccccc2)c1 (stereo not given) | 0.32 µM | 0.23 µM | –
16 | CCNC(=O)C(=O)C(CC)NC(=O)C(CC(C)C)NC(=O)c1ccco1 (stereo not given) | 1.2 µM | 0.85 µM | –
17 | CCC(NC(=O)C(CC(C)C)NC(=O)OCc1ccccc1)C(=O)C(=O)NCC(O)c1c(F)c(F)c(F)c(F)c1F (stereo not given) | 0.15 µM | 0.05 µM | –
18 | CC(C)CC(NC(=O)C(c1ccccc1)c1ccccc1)C(=O)NC(Cc1ccccc1)C(=O)C(=O)NCC(O)c1ccccc1 (stereo not given) | 0.24 µM | 10 µM | –
19 | CCC(NC(=O)C(CC(C)C)NC(=O)OCc1ccccc1)C(=O)C(=O)NCC(O)c1ccc(OC)cc1 (stereo not given) | 0.12 µM | 0.24 µM | –
20 | CCOC(CNC(=O)C(=O)C(CC)NC(=O)C(CC(C)C)NC(=O)OCc1ccccc1)OCC (stereo not given) | 0.11 µM | – | –
21 | CCC(NC(=O)C(CC(C)C)NC(=O)OCc1ccccc1)C(=O)C(=O)NC (stereo not given) | 0.33 µM | 0.28 µM | –
22 | CCC(NC(=O)C(CC(C)C)NC(=O)OCc1ccccc1)C(=O)C(=O)NCC(O)c1cccc2ccccc12 (stereo not given) | 0.063 µM | 0.12 µM | –
23 | CC(C)CC(NC(=O)OCc1ccccc1)C(=O)NC(Cc1ccccc1)C(=O)C(=O)NCC(O)c1cccc(Oc2ccccc2)c1 (stereo not given) | 0.64 µM | 0.6 µM | –
24 | CCC(NC(=O)C(CC(C)C)NC(=O)OCc1ccccc1)C(=O)C(=O)NCCc1cccn1C (stereo not given) | – | – | 1.2 µM
25 | CCNC(=O)C(=O)C(CC)NC(=O)C(CC(C)C)NC(=O)c1nccc2ccccc12 (stereo not given) | 0.22 µM | 0.35 µM | –

Row | Structure (SMILES) | Ki (Cathepsin B [1]) | Ki [2] | Ki (Cathepsin B [3])
26 | CCC(NC(=O)C(CC(C)C)NC(=O)C(c1ccccc1)c1ccccc1)C(=O)C(=O)NCCCN1CCOCC1 (stereo not given) | – | 0.8 µM | 2.3 µM
27 | CCNC(=O)C(=O)C(CC)NC(=O)C(CC(C)C)NC(=O)Cc1cccc2ccccc12 (stereo not given) | – | 0.3 µM | 0.35 µM
28 | CCNC(=O)C(=O)C(CC)NC(=O)C(CC(C)C)NC(=O)CCc1ccccc1 (stereo not given) | 0.22 µM | 1.9 µM | –
29 | CCC(NC(=O)C(CC(C)C)NC(=O)OCc1ccccc1)C(=O)C(=O)NCC(O)c1cccc(C(F)(F)F)c1 (stereo not given) | 0.11 µM | 0.35 µM | –
30 | CCC(NC(=O)C(CC(C)C)NC(=O)OCc1ccccc1)C(=O)C(=O)NCC(O)c1ccc2ccccc2c1 (stereo not given) | 0.063 µM | 0.35 µM | –
31 | CNC(=O)C(=O)C(Cc1ccccc1)NC(=O)C(CC(C)C)NC(=O)OCc1ccccc1 (stereo not given) | 0.57 µM | 0.35 µM | –
32 | CCNC(=O)C(=O)C(CC)NC(=O)C(CC(C)C)NC(=O)c1cnccn1 (stereo not given) | 0.35 µM | 1.4 µM | –
33 | CCC(NC(=O)C(CC(C)C)NC(=O)OCc1ccccc1)C(=O)C(=O)NCC(O)c1cccc(Oc2cccc(C(F)(F)F)c2)c1 (stereo not given) | 0.3 µM | 0.07 µM | –
34 | CC(C)CC(NC(=O)OCc1ccccc1)C(=O)NC(Cc1ccccc1)C(=O)C(=O)NCC(O)c1c(F)c(F)c(F)c(F)c1F (stereo not given) | 0.21 µM | 0.7 µM | –
35 | CCNC(=O)C(=O)C(CC)NC(=O)C(CC(C)C)NC(=O)C(c1ccccc1)c1ccccc1 (stereo not given) | 0.55 µM | 5 µM | –
36 | CC(C)CC(NC(=O)OCc1ccccc1)C(=O)NC(Cc1ccccc1)C(=O)C(=O)NCc1ccc2ccccc2n1 (stereo not given) | – | 0.11 µM | 0.34 µM
37 | CCC(NC(=O)C(CC(C)C)NC(=O)OCc1ccccc1)C(=O)C(=O)NCCc1ccccc1OC (stereo not given) | – | 0.13 µM | 0.63 µM
38 | CCC(NC(=O)C(CC(C)C)NC(=O)OCc1ccccc1)C(=O)C(=O)NCCCN1CCCc2ccccc21 (stereo not given) | 0.094 µM | 0.37 µM | –
39 | CCC(NC(=O)C(CC(C)C)NC(=O)OCc1ccccc1)C(=O)C(=O)NCC(O)c1ccc(N(C)C)cc1 (stereo not given) | 0.072 µM | 0.33 µM | –
40 | CCC(NC(=O)C(CC(C)C)NC(=O)OCc1ccccc1)C(=O)C(=O)NCC(O)c1cccc(Oc2ccccc2)c1 (stereo not given) | 0.12 µM | 0.9 µM | –
41 | CCC(NC(=O)C(CC(C)C)NC(=O)OCc1ccccc1)C(=O)C(=O)NCCNC(=O)CCCC[C@@H]1SC[C@@H]2NC(=O)N[C@@H]21 (stereo not given in full) | 0.66 µM | 0.65 µM | –
42 | CC(C)CC(NC(=O)OCc1ccccc1)C(=O)NC(Cc1ccccc1)C(=O)C(=O)NCC(O)c1ccc(Oc2ccccc2)cc1 (stereo not given) | 2.1 µM | 0.2 µM | –
43 | CCC(NC(=O)C(CC(C)C)NC(=O)OCc1ccccc1)C(=O)C(=O)NCC(O)c1cccc(Oc2ccc(Cl)c(Cl)c2)c1 (stereo not given) | 0.1 µM | 0.27 µM | –
44 | CCNC(=O)C(=O)C(CC)NC(=O)C(CC(C)C)NC(=O)c1ccc2ccccc2n1 (stereo not given) | 0.096 µM | – | –
45 | CC(C)CC(NC(=O)OCc1ccccc1)C(=O)NC(Cc1ccccc1)C(=O)C(=O)NCCNC(=O)CCCC[C@@H]1SC[C@@H]2NC(=O)N[C@@H]21 (stereo not given in full) | 0.23 µM | 0.22 µM | –
46 | CC(C)CC(NC(=O)OCc1ccccc1)C(=O)NC(Cc1ccccc1)C(=O)C(=O)NCC(O)c1cccc(Oc2cccc(C(F)(F)F)c2)c1 (stereo not given) | 0.12 µM | 0.18 µM | –
47 | CCC(NC(=O)C(CC(C)C)NC(=O)OCc1ccccc1)C(=O)C(=O)NCc1ccc2ccccc2n1 (stereo not given) | 0.45 µM | 0.13 µM | –
48 | CCC(NC(=O)C(CC(C)C)NC(=O)OCc1ccccc1)C(=O)C(=O)NCC(O)c1cc(OC)c(OC)c(OC)c1 (stereo not given) | 0.22 µM | 0.38 µM | –
49 | CCC(NC(=O)C(CC(C)C)NC(=O)OCc1ccccc1)C(=O)C(=O)NCC(O)c1ccc(OCc2ccccc2)cc1 (stereo not given) | 0.11 µM | 0.08 µM | –
50 | CCC(NC(=O)C(CC(C)C)NC(=O)OCc1ccccc1)C(=O)C(=O)NCC(O)c1ccc(Oc2ccccc2)cc1 (stereo not given) | 0.21 µM | 0.1 µM | –

Source: ChEMBL document CHEMBL1129436, “Novel peptidyl alpha-keto amide inhibitors of calpains and other cysteine proteases” (J Med Chem, 1996)
